For series [1], the system named is Rattus norvegicus. Put plainly: Cardiotoxicity in Wistar rat assessed as effect on QRS interval at 2.5 mg/kg, iv after 1 min. As to conditions: in vivo. More on the design: dose 2.5 mg/kg, route intravenous. The series is classed as toxicity, organism-based. In a few lines: (§1)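 Male Wistar rats (180–250 g), anaesthetised with thiopental 60 mg/kg ip. Compound given iv in water at 10 mg/kg, or at a lower starting dose of 5 or 2.5 mg/kg. Standard lead II ECG recorded at 50 mm/s just before dosing and at 1, 5 and 15 min after. Heart rate and P–Q, Q–T and QRS intervals were read. n=6 per group, mean ± SEM, one-way ANOVA.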

Series [2] deals with Rattus norvegicus. The series can be described thus: Antiarrhythmic activity in Wistar rat assessed as effect on heart beat at 2.5 mg/kg, iv after 5 mins. The class given is functional. Put shortly: as §1
The target of series [3] is T1, Adrenergic receptor alpha-1 (Rattus norvegicus, UniProt P15823+P23944+P43140).
T1 sequence (P15823 whole entry): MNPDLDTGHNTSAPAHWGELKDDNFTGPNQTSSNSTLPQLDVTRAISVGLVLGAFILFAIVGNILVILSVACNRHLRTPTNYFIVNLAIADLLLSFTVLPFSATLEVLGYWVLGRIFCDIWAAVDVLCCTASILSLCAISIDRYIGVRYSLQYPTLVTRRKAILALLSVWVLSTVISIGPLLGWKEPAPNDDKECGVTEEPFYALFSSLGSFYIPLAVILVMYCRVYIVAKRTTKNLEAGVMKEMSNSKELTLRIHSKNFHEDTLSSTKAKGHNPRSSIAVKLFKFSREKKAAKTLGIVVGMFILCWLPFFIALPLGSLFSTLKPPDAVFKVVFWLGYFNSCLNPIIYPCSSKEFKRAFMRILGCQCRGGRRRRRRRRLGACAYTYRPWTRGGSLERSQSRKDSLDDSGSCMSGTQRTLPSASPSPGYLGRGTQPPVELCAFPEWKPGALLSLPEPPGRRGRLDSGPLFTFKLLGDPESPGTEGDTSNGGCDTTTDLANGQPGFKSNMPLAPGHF
T1 sequence (P23944 whole entry): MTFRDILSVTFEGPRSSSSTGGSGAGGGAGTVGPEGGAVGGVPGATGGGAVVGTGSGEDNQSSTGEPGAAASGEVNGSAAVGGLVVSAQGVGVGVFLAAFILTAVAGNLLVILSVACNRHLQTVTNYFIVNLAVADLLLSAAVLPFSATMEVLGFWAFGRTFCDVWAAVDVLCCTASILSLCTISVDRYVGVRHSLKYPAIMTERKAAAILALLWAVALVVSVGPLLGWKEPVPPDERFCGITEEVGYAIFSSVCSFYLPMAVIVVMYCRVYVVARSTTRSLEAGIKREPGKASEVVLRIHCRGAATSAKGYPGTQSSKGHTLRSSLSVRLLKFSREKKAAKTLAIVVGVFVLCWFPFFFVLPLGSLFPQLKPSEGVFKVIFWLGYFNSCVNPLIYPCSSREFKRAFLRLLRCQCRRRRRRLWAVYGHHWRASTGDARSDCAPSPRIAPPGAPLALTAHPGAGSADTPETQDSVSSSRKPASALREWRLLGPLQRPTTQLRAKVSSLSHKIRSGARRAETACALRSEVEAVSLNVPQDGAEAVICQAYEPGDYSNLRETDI
T1 sequence (P43140 whole entry): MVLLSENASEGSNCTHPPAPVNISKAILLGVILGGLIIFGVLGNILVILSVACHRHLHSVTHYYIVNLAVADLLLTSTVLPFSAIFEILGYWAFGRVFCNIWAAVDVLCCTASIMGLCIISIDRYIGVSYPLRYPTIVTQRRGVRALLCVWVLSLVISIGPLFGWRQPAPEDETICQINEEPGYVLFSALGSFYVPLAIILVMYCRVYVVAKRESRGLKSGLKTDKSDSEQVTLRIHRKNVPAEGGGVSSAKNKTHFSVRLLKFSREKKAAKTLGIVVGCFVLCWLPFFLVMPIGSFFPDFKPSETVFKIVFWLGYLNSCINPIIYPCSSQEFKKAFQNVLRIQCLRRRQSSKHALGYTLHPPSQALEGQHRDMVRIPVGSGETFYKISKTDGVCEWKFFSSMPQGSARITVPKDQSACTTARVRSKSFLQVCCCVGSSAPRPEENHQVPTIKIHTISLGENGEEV
The series can be described thus: Displacement of [3H]prazosin from alpha1 adrenoceptor in rat cerebral cortex after 30 mins by microbeta scintillation counting. The class given is tissue-based. In a few lines: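 Rat cerebral cortex homogenised in ice-cold 50 mM Tris-HCl (pH 7.6 at 25 °C), washed twice at 20000×g and resuspended at 10 mg wet weight/ml. Incubated with [3H]prazosin (19.5 Ci/mmol) and test compound for 30 min at 25 °C. Nonspecific binding defined with 10 µM phentolamine. GF/B filtration, scintillation counting, three-parameter logistic competition fit.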

In series [4] the test system is Rattus norvegicus. Put plainly: Antiarrhythmic activity in Wistar rat assessed as protection against adrenaline-induced bigeminy at 2.5 to 10 mg/kg, iv administered 15 mins prior to adrenaline-challenge. The series is classed as functional, organism-based. As to conditions: Heart. In a few lines: (§2)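 Szekeres model in male Wistar rats anaesthetised with thiopental (60 mg/kg ip). Test compound given iv in water (2.5–10 mg/kg) 15 min before adrenaline 20 µg/kg iv. Scored for extrasystoles, bigeminy and mortality; activity means no premature beats and inhibited arrhythmia versus controls.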

The subject of series [5] is Rattus norvegicus. Put plainly: Cardiotoxicity in Wistar rat assessed as effect on Q-T interval at 2.5 mg/kg, iv after 15 mins. The class given is toxicity, organism-based. Conditions: in vivo, 0.25 h. The arrangement: dose 2.5 mg/kg, route intravenous. In a few lines: as §1
Series [6] deals with Rattus norvegicus. Put plainly: Antiarrhythmic activity in Wistar rat assessed as effect on heart beat at 2.5 mg/kg, iv after 15 mins. The class given is functional. In a few lines:
as §1

The test system of series [7] is Rattus norvegicus. Put plainly: Cardiotoxicity in Wistar rat assessed as effect on P-Q interval at 2.5 mg/kg, iv after 15 mins. The series is classed as toxicity, organism-based. The arrangement: dose 2.5 mg/kg, route intravenous. As to conditions: in vivo, 0.25 h. In a few lines: as §1
In series [8] the test system is Rattus norvegicus. Put plainly: Hypotensive activity in normotensive Wistar rat assessed as decrease in diastolic blood pressure at 2.5 to 10 mg/kg, iv after 1 min measured up to 60 mins. The series is classed as organism-based, Artery. More on the design: dose 2.5-10 mg/kg, route intravenous. Conditions: in vivo. Put shortly: (§3)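 Right carotid artery cannulated with heparin-saline-filled tubing for blood pressure recording. After 5 min stabilisation, compound injected iv into the caudal vein (2.5–10 mg/kg, 1 ml/kg). Systolic and diastolic pressure followed for 60 min. n=6 per group, mean ± SEM, one-way ANOVA.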

In series [9] the test system is Rattus norvegicus. Put plainly: Hypotensive activity in normotensive Wistar rat assessed as decrease in systolic blood pressure at 2.5 to 10 mg/kg, iv after 1 min measured up to 60 mins. The class given is organism-based, Artery. More on the design: dose 2.5-10 mg/kg, route intravenous. Conditions: in vivo. Put shortly:
as §3

For series [10], the system named is Rattus norvegicus. Put plainly: Cardiotoxicity in Wistar rat assessed as effect on QRS interval at 2.5 mg/kg, iv after 5 mins. The class given is toxicity, organism-based. More on the design: dose 2.5 mg/kg, route intravenous. Conditions: in vivo. Put shortly:
as §1

Series [11] relates to Rattus norvegicus. Put plainly: Cardiotoxicity in Wistar rat assessed as effect on QRS interval at 2.5 mg/kg, iv after 15 mins. As to conditions: in vivo, 0.25 h. The series is classed as toxicity, organism-based. The arrangement: dose 2.5 mg/kg, route intravenous. In a few lines:
as §1

For series [12], the system named is Rattus norvegicus. Put plainly: Cardiotoxicity in Wistar rat assessed as effect on Q-T interval at 2.5 mg/kg, iv after 5 mins. The class given is toxicity, organism-based. The arrangement: dose 2.5 mg/kg, route intravenous. Conditions: in vivo. In a few lines:
as §1

Series [13] has as its system Rattus norvegicus. The series can be described thus: Cardiotoxicity in Wistar rat assessed as effect on P-Q interval at 2.5 mg/kg, iv after 1 min. As to conditions: in vivo. The arrangement: dose 2.5 mg/kg, route intravenous. The series is classed as toxicity, organism-based. Put shortly: as §1
For series [14], the system named is Rattus norvegicus. Put plainly: Antiarrhythmic activity in iv dosed Wistar rat assessed as protection against adrenaline-induced arrhythmia administered 15 mins prior to adrenaline-challenge. The class given is functional. Conditions: Heart. In a few lines: as §2
Series [15] has as its system Rattus norvegicus. Put plainly: Antiarrhythmic activity in barium chloride-induced Wistar rat arrhythmia model assessed as protection against mortality at 2.5 to 10 mg/kg, iv administered 15 mins prior to barium chloride-challenge. The class given is functional, organism-based. Conditions: Heart. Put shortly:
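Szekeres model in male Wistar rats. Activity is gradual disappearance of arrhythmia with restored sinus rhythm; protection against disturbances and death scored. Groups of 6 animals.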

Series [16] has as its system Rattus norvegicus. Put plainly: Antiarrhythmic activity in Wistar rat assessed as protection against adrenaline-induced extrasystoles at 2.5 to 10 mg/kg, iv administered 15 mins prior to adrenaline-challenge. The class given is functional, organism-based. Conditions: Heart. Put shortly:
as §2

Series [17] relates to Rattus norvegicus. Put plainly: Antiarrhythmic activity in Wistar rat assessed as effect on heart beat at 2.5 mg/kg, iv after 1 min. The class given is functional. Put shortly: as §1
The subject of series [18] is Rattus norvegicus. Put plainly: Cardiotoxicity in Wistar rat assessed as effect on Q-T interval at 2.5 mg/kg, iv after 1 min. The class given is toxicity, organism-based. The arrangement: dose 2.5 mg/kg, route intravenous. Conditions: in vivo. Put shortly: as §1
Series [19] has as its system Rattus norvegicus. The series can be described thus: Cardiotoxicity in Wistar rat assessed as effect on P-Q interval at 2.5 mg/kg, iv after 5 mins. The class given is toxicity, organism-based. More on the design: dose 2.5 mg/kg, route intravenous. As to conditions: in vivo. In a few lines: as §1

Each structure is given as a SMILES string. Active and inactive are the calls of the source. The rule behind the calls is not given here.

The term Ki denotes the equilibrium dissociation constant of an inhibitor or competing ligand from its target. In general, pKi refers to −log10 of the Ki, conventionally taken in molar units. Lower therefore signals a large Ki. As a reminder, the ED50 is the dose at which the effect has come halfway, by size or by number of responders. Consider `COc1ccccc1N1CCN(CCCCN2C(=O)N(C)C(=O)C2(c2ccccc2)c2ccccc2)CC1.Cl`, for which the Activity was 22 ms in series [1]; 333 min⁻¹ in series [2]; 86 ms in series [5]; 346 min⁻¹ in series [6]; 49 ms in series [7]; “Toxic” in series [8]. Besides, the Activity entry was “Toxic” in series [9]; 22 ms in [10]; 22 ms in [11]; 81 ms in [12]; 50 ms in series [13]; 338 min⁻¹ in series [17]. In addition, the figures for the Activity in series [18] and in series [19] were 83 ms and 51 ms, respectively. In series [3], this compound had a Ki of 4.7 nM. The same compound yielded a pKi in [3] of 8.33. Besides, the outcome in series [4], in [15] and in series [16] was Active. Besides, the ED50 in series [14] was 0.1 mg/kg.

The values above are taken from ChEMBL document CHEMBL2040780, “Antiarrhythmic properties of phenylpiperazine derivatives of phenytoin with α₁-adrenoceptor affinities” (Bioorg Med Chem, 2012).
